Data reported in ChEMBL document CHEMBL4619746, “Discovery and biological evaluation of proteolysis targeting chimeras (PROTACs) as an EGFR degraders based on osimertinib and lenalidomide” (Bioorg Med Chem Lett, 2020).
The source made the active and inactive calls. No cut-off for these calls is given here.

Columns and labels:
[1] = test system: Protein cereblon/Epidermal growth factor receptor (Homo sapiens), P00533+Q96SW2 [L858R,T790M]; test: Protac activity at CRBN/EGFR L858R/T790M mutant in human H1975 cells assessed as induction of degradation of EGFR at 10 uM incubated for 24 hrs by Western blot analysis; assay type: cell-based
In short: (§1)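 PC9 (EGFR Del19) and H1975 (EGFR L858R/T790M) cells exposed to 10 μM compound for 24 h. Cell lysates analysed for EGFR protein by western blot.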

[2] = test system: Protein cereblon/Epidermal growth factor receptor (Homo sapiens), P00533+Q96SW2 [UNDEFINED MUTATION]; test: Protac activity at CRBN/EGFR exon 19 deletion mutant in human PC9 cells assessed as increase in degradation of EGFR at 10 uM incubated for 24 hrs by Western blot analysis; assay type: cell-based; settings: PC-9; in short: as §1
NCI-H1975 = test: Antiproliferative activity against human NCI-H1975 cells harboring EGFR L858R/T790M double mutant by MTT assay; assay type: functional, cell-based
In short: (§2)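 MTT proliferation read-out in human NSCLC lines: PC9 (EGFR Del19), HCC827 (EGFR Del E746-A750) and H1975 (EGFR L858R/T790M). IC50 values are in μM and reported as mean ± SD from n = 3.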

PC-9 [3] = test: Antiproliferative activity against human PC9 cells harboring EGFRDel19 mutant by MTT assay; assay type: functional, cell-based; in short: as §2
HCC827 = test: Antiproliferative activity against human HCC827 cells harboring EGFRDel19 mutant by MTT assay; assay type: functional, cell-based; in short: as §2
[4] = test system: Protein cereblon/Epidermal growth factor receptor (Homo sapiens), P00533+Q96SW2 [UNDEFINED MUTATION]; test: Protac activity at CRBN/EGFR exon 19 deletion mutant in human PC9 cells assessed as induction of degradation of EGFR assessed as fold change in EGFR protein expression at 0.3 uM incubated for 48 hrs by Western blot analysis relative to control (reference value: 1); assay type: cell-based; settings: PC-9
In short: (§3)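 Time course in PC9 cells at a fixed 0.3 μM. Cells harvested at the indicated time points and EGFR protein quantified by western blot relative to control.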

[5] = test system: Protein cereblon/Epidermal growth factor receptor (Homo sapiens), P00533+Q96SW2 [UNDEFINED MUTATION]; test: Protac activity at CRBN/EGFR exon 19 deletion mutant in human PC9 cells assessed as induction of degradation of EGFR assessed as fold change in EGFR protein expression at 0.3 uM incubated for 24 hrs by Western blot analysis relative to control (reference value: 1); assay type: cell-based; settings: PC-9; in short: as §3
[6] = test system: Protein cereblon/Epidermal growth factor receptor (Homo sapiens), P00533+Q96SW2 [UNDEFINED MUTATION]; test: Protac activity at CRBN/EGFR exon 19 deletion mutant in human PC9 cells assessed as induction of degradation of EGFR assessed as fold change in EGFR protein expression at 0.3 uM incubated for 12 hrs by Western blot analysis relative to control (reference value: 1); assay type: cell-based; settings: PC-9; in short: as §3
[7] = test system: Protein cereblon/Epidermal growth factor receptor (Homo sapiens), P00533+Q96SW2 [UNDEFINED MUTATION]; test: Protac activity at CRBN/EGFR exon 19 deletion mutant in human PC9 cells assessed as induction of degradation of EGFR assessed as fold change in EGFR protein expression at 0.3 uM incubated for 3 hrs by Western blot analysis relative to control (reference value: 1); assay type: cell-based; settings: PC-9; in short: as §3
[8] = test system: Protein cereblon/Epidermal growth factor receptor (Homo sapiens), P00533+Q96SW2 [UNDEFINED MUTATION]; test: Protac activity at CRBN/EGFR exon 19 deletion mutant in human PC9 cells assessed as induction of degradation of EGFR assessed as fold change in EGFR protein expression at 0.3 uM incubated for 1 hr by Western blot analysis relative to control (reference value: 1); assay type: cell-based; settings: PC-9; in short: as §3
[9] = test system: Protein cereblon/Epidermal growth factor receptor (Homo sapiens), P00533+Q96SW2 [UNDEFINED MUTATION]; test: Protac activity at CRBN/EGFR exon 19 deletion mutant in human PC9 cells assessed as induction of degradation of EGFR at 0.3 uM incubated for 6 hrs by Western blot analysis relative to control; assay type: cell-based; settings: PC-9; in short: as §3
[10] = test system: Protein cereblon/Epidermal growth factor receptor (Homo sapiens), P00533+Q96SW2 [UNDEFINED MUTATION]; test: Protac activity at CRBN/EGFR exon 19 deletion mutant in human PC9 cells assessed as induction of degradation of EGFR by measuring fold change in EGFR protein expression at 0.1 uM incubated for 6 hrs by Western blot analysis relative to control (reference value: 1); assay type: cell-based; settings: PC-9
In short: (§4)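 PC9 cells (EGFR Del19) exposed for 6 h to six concentrations from 0.1 μM to 10 μM. EGFR protein measured by western blot relative to untreated control. DC50 and Dmax derived from the concentration-response.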

[11] = test system: Protein cereblon/Epidermal growth factor receptor (Homo sapiens), P00533+Q96SW2 [UNDEFINED MUTATION]; test: Protac activity at CRBN/EGFR exon 19 deletion mutant in human PC9 cells assessed as induction of degradation of EGFR by measuring fold change in EGFR protein expression at 0.3 uM incubated for 6 hrs by Western blot analysis relative to control (reference value: 1); assay type: cell-based; settings: PC-9; in short: as §4
[12] = test system: Protein cereblon/Epidermal growth factor receptor (Homo sapiens), P00533+Q96SW2 [UNDEFINED MUTATION]; test: Protac activity at CRBN/EGFR exon 19 deletion mutant in human PC9 cells assessed as induction of degradation of EGFR by measuring fold change in EGFR protein expression at 1 uM incubated for 6 hrs by Western blot analysis relative to control (reference value: 1); assay type: cell-based; settings: PC-9; in short: as §4
[13] = test system: Protein cereblon/Epidermal growth factor receptor (Homo sapiens), P00533+Q96SW2 [UNDEFINED MUTATION]; test: Protac activity at CRBN/EGFR exon 19 deletion mutant in human PC9 cells assessed as induction of degradation of EGFR by measuring fold change in EGFR protein expression at 3 uM incubated for 6 hrs by Western blot analysis relative to control (reference value: 1); assay type: cell-based; settings: PC-9; in short: as §4
[14] = test system: Protein cereblon/Epidermal growth factor receptor (Homo sapiens), P00533+Q96SW2 [UNDEFINED MUTATION]; test: Protac activity at CRBN/EGFR exon 19 deletion mutant in human PC9 cells assessed as induction of degradation of EGFR by measuring fold change in EGFR protein expression at 10 uM incubated for 6 hrs by Western blot analysis relative to control (reference value: 1); assay type: cell-based; settings: PC-9; in short: as §4
[15] = test system: Protein cereblon/Epidermal growth factor receptor (Homo sapiens), P00533+Q96SW2 [UNDEFINED MUTATION]; test: (§5) Protac activity at CRBN/EGFR exon 19 deletion mutant in human PC9 cells assessed as induction of degradation of EGFR incubated for 6 hrs by Western blot analysis; assay type: cell-based; settings: PC-9; in short: as §4
[16] = biological target: Protein cereblon/Epidermal growth factor receptor (Homo sapiens, UniProt P00533+Q96SW2); test: as §5; assay type: cell-based; settings: pc-9; in short: as §4
[17] = test system: Protein cereblon/Epidermal growth factor receptor (Homo sapiens), P00533+Q96SW2 [UNDEFINED MUTATION]; test: Protac activity at CRBN/EGFR exon 19 deletion mutant in human PC9 cells assessed as induction of degradation of EGFR at 0.3 uM pretreated with proteasome inhibitor, MG-132 for 2 hrs followed by incubation with compound for 6 hrs by Western blot analysis; assay type: cell-based; settings: PC-9
In short: (§6)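 PC9 cells pretreated for 2 h with proteasome inhibitor MG-132 (10 μM) or lenalidomide (10 μM), then given 0.3 μM PROTAC for 6 h. EGFR levels read by western blot.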

[18] = test system: Protein cereblon/Epidermal growth factor receptor (Homo sapiens), P00533+Q96SW2 [UNDEFINED MUTATION]; test: Protac activity at CRBN/EGFR exon 19 deletion mutant in human PC9 cells assessed as induction of degradation of EGFR at 0.3 uM pretreated with proteasome inhibitor, lenalidomide for 2 hrs followed by incubation with compound for 6 hrs by Western blot analysis; assay type: cell-based; settings: PC-9; in short: as §6
[19] = test system: Protein cereblon/Epidermal growth factor receptor (Homo sapiens), P00533+Q96SW2 [UNDEFINED MUTATION]; test: Protac activity at CRBN/EGFR exon 19 deletion mutant in human PC9 cells assessed as induction of degradation of EGFR at 0.3 uM incubated for 24 hrs by DAPI-staining based immunofluorescence microscopy; assay type: cell-based; settings: PC-9
PC-9 [20] = test: Induction of cell cycle arrest in human PC9 cells harboring EGFRDel19 mutant assessed as accumulation in G0/G1 phase at 0.5 uM incubated for 24 hrs by confocal microscopy; assay type: functional, cell-based
In short: (§7)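 PC9 cells were exposed to 0.5 μM test agent for 24 h. Cell cycle distribution and apoptosis were then read on an ImageXpress Micro Confocal/Widefield high-content imaging system.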

PC-9 [21] = test: Induction of apoptosis in human PC9 cells harboring EGFRDel19 mutant at 0.5 uM incubated for 24 hrs by confocal microscopy relative to control; assay type: functional; in short: as §7

C=CC(=O)Nc1cc(Nc2nccc(-c3cn(C)c4ccccc34)n2)c(OC)cc1N(C)CCN(C)CCOCCOCCOCC(=O)Nc1cccc2c1CN(C1CCC(=O)NC1=O)C2=O (stereo not drawn)
Activity [1]: Active
Activity [2]: Active
IC50 (NCI-H1975): 1700 nM
IC50 (PC-9 [3]): 1120 nM
IC50 (HCC827): 1610 nM

C=CC(=O)Nc1cc(Nc2nccc(-c3cn(C)c4ccccc34)n2)c(OC)cc1N(C)CCN(C)CCOCCOCCOCCOCC(=O)Nc1cccc2c1CN(C1CCC(=O)NC1=O)C2=O (stereo not drawn)
fold change (FC) [4]: 0.57
fold change (FC) [5]: 0.52
fold change (FC) [6]: 1.39
fold change (FC) [7]: 1.01
fold change (FC) [8]: 0.96
Emax [9]: 56 to 68%
fold change (FC) [10]: 0.61
fold change (FC) [11]: 0.32 to 0.44
fold change (FC) [12]: 0.82
fold change (FC) [13]: 0.49
fold change (FC) [14]: 0.39
Activity [15]: Dose-dependent effect
DC50 [16]: 161 nM
Activity [1]: Active
Activity [2]: Active
IC50 (NCI-H1975): 657 nM
IC50 (PC-9 [3]): 413 nM
IC50 (HCC827): 1340 nM
Activity [17]: inactive
Activity [18]: inactive
Activity [19]: Active
Activity (PC-9 [20]): Active
Activity (PC-9 [21]): 38.6%

C=CC(=O)Nc1cc(Nc2nccc(-c3cn(C)c4ccccc34)n2)c(OC)cc1N(C)CCN(C)CCOCCOCC(=O)Nc1cccc2c1CN(C1CCC(=O)NC1=O)C2=O (stereo not drawn)
Activity [1]: Active
Activity [2]: Active
IC50 (NCI-H1975): 1390 nM
IC50 (PC-9 [3]): 1420 nM
IC50 (HCC827): 1870 nM
